In publication PMC11401921 (Nature Communications, 2024):
Where two headings read alike, the source gives them in different places.

What was measured:
[1] = test system: Arabidopsis WT (Col) seedlings; experiment: GO analysis of DEGs; assay type: in vivo, Arabidopsis thaliana; details: unique DEGs
Summary of the method: (§1)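 Ten-day-old WT Col seedlings were mock-treated or exposed to 50 μM ABA or test compound for 3 h, in biological duplicates. Total RNA was sequenced as 50 bp paired-end reads, about 20 million per sample. Reads were mapped to the Arabidopsis gene model and counted per gene, then tested for differential expression. DEGs were subjected to GO analysis.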

[2] = target: T1, PYL1 (Arabidopsis thaliana, UniProt Q8VZS8); experiment: ITC binding to PYL1
T1 sequence (Q8VZS8 1-221): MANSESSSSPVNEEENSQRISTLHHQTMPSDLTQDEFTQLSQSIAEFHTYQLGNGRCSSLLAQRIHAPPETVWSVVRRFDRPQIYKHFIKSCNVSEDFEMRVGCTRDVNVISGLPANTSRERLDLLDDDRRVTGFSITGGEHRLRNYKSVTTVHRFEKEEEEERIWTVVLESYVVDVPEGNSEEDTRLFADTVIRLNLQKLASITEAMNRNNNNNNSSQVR
Summary of the method: (§2)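 Full-length N-terminal His6-tagged receptor was expressed in E. coli BL21(DE3) and purified by Ni-NTA, ion exchange and gel filtration, with the tag removed. ITC ran at 25 °C in 25 mM HEPES, 100 mM NaCl, pH 7.5, using degassed ligand dissolved in the same buffer. Final protein was 50–100 μM and ligand 500–1000 μM.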

[3] = target: T1, PYL1; details: PYL1, literature value; cited from earlier work
[4] = test system: Arabidopsis WT (Col) seedlings; experiment: RNA-Seq transcriptome analysis; assay type: in vivo, Arabidopsis thaliana; details: ten-day-old plants, 50 μM, 3 h
Summary of the method: as §1

[5] = test system: Arabidopsis thaliana seeds (WT Col-0 and mutants); experiment: Seed germination assay; assay type: in vivo; details: ABA 1 µM
Summary of the method: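 WT Col-0 and mutant seeds (pyr1/pyl1/pyl2/pyl4, pyl3/pyl7/pyl9/pyl11/pyl12, PYL4 overexpression) were stratified for 4 days. They were sown on half-strength MS agar with 1% sucrose containing 0.05% DMSO, 1 µM ABA, 1 µM test compound, or both. Each treatment used 40 seeds per plate on three plates, at 22 °C under long days. Seeds were scored daily as germinated when green cotyledons appeared.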

[6] = target: T2, PYR1 (Arabidopsis thaliana, UniProt O49686); experiment: ITC binding to PYR1; details: PYR1 wild type
T2 sequence (O49686 1-191): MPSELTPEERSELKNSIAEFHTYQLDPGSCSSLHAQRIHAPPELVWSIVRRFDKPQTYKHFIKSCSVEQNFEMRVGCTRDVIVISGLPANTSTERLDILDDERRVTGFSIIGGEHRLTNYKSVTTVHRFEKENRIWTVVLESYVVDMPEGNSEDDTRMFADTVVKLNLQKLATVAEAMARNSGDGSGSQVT
Summary of the method: as §2

[7] = test system: HAB1 with PYR1, PYL1, PYL2, PYL3, PYL5, PYL6 and PYL10; experiment: Phosphatase assay, HAB1 with all seven tested PYLs; assay type: biochemical, Arabidopsis thaliana; details: 5 μM ABA
Summary of the method: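 Recombinant His-tagged HAB1 phosphatase activity was measured with a Ser/Thr phosphatase assay system. Receptor:HAB1 was 0.4:0.4 μM (1:1) for PYR1, PYL1, PYL2 and PYL3, and 0.8:0.4 μM (2:1) for PYL5, PYL6 and PYL10. Mixtures were incubated with 5 μM ABA, 50 μM test compound, or both. Three biological replicates were run.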

[8] = target: T3, PYR1 dimer (Arabidopsis thaliana, UniProt O49686); experiment: SEC-MALLS protein oligomeric state; details: 1 mM chemical(s), PYR1 80 μM
T3 sequence (O49686 1-191): T2 sequence (O49686 1-191)
Summary of the method: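 Size exclusion used a Superdex S200 column in 20 mM Tris pH 7.5, 150 mM NaCl, 1 mM β-mercaptoethanol, at 20 °C and 0.5 ml/min. The equilibration buffer held 1 mM ABA, 1 mM test compound, or both. Receptor was injected at 80 μM. Weight-averaged molar mass was calculated from on-line MALLS with a 690 nm laser.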

[9] = test system: seed germination; details: cited from earlier work

| Kd [2] [µM] | Kd [6] [µM] | inhibition of HAB1 activity [7] [%] | elution volume of PYR1 [8] [mL] | molecular mass of PYR1 ([8]; dimer theoretical 43 kDa) [kDa] | SMILES | number of genes involved in seed germination induced (GO:0009845) [1] | Kd [3] [µM] | number of genes specifically responsive [4] | number of differentially expressed genes (DEGs) induced ([4]; relative to DMSO) | germination rate ([5]; 4OE seeds) | germination phenotype ([5]; 1124 (pyr1/pyl1/pyl2/pyl4) seeds) | germination rate ([5]; 3791112 seeds) | germination rate ([5]; WT seeds) | activity in inhibiting seed germination relative to ABA [9] |
| --- | --- | --- | --- | --- | --- | --- | --- | --- | --- | --- | --- | --- | --- | --- |
| 23.5 | 22 | ≥ 70 | 16.02 to 17.05 | 22 ± 2 | CC1=CC(=O)CC(C)(C)[C@@]1(O)/C=C/C(C)=C\C(=O)O [ABA, Abscisic acid] | 28 | ~50 | 2602 | 3366 | lower than 30% | ABA insensitive phenotype | lower than 30% | lower than 30% |  |
|  |  |  |  |  | N#Cc1c(C2CC2)cc(CC(=O)NC2(C(=O)O)CCCCC2)cc1C1CC1 [opabactin] |  |  |  |  |  |  |  |  | ~ 10 fold |
